Neddylation inh: blocks human cullin neddylation | P61081+Q13564 | TR-FRET cullin neddylation, biochemical | calls only at 25 µM | 360,000 compounds, 0.58% hits | AID 651699; in the data active = inhibition above about 36%
Target sequence (P61081 whole entry, looked up): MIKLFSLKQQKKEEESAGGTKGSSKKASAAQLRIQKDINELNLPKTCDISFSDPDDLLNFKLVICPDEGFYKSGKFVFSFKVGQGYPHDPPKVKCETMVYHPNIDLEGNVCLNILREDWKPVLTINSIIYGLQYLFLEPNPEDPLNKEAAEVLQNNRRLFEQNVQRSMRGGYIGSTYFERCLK
Target sequence (Q13564 whole entry, looked up): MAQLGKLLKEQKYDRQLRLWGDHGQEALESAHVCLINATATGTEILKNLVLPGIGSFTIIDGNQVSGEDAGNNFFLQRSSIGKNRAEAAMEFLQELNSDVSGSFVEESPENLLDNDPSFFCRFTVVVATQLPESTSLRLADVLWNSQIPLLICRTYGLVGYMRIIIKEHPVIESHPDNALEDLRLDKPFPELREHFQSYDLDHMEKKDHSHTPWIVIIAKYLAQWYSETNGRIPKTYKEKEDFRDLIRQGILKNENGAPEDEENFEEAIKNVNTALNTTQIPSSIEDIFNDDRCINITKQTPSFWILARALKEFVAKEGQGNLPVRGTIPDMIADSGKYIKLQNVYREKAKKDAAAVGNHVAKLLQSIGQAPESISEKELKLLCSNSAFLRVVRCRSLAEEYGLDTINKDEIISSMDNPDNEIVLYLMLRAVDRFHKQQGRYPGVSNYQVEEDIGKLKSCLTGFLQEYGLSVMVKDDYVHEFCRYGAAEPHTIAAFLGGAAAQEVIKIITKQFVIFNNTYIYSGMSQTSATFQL
IMP-1 inh: inhibitors of Pseudomonas aeruginosa IMP-1 metallo-beta-lactamase | inhibition, % at 5.6 µM | 290,000 compounds, 0.45% hits | purified IMP-1, nitrocefin hydrolysis, epi-absorbance fluorescence;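 active = inhibition above the mean plus 3 SD of all compounds in the same screening run, cut at about 4.5% in these data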
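System: Purified recombinant IMP-1 metallo-beta-lactamase enzyme | Measured by: Fluorescence quenching readout, ex 480/em 530 nm | Replication: Singlicate | Incubation: 15 min preincubation plus 25 min reaction at 25 °C | Evaluation: Percent inhibition from optical density relative to buffer-blank wells | Benchmarks: DMSO with and without IMP-1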
procasp3 activ: activates human procaspase-3 | P42574 | 330,000 compounds, 0.11% hits | activation, % at 8.5 µM | recombinant procaspase-3 D3A, Ac-DEVD-pNA absorbance 405 nm;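 active = activation above the mean of all tested compounds plus 3 SD, cut at about 21% in these data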
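Assay system: Autoprocessing-dead procaspase-3 D3A mutant enzyme; also added: Ac-DEVD-pNA; doses: one concentration, 8.5 µM nominal, 0.8% DMSO; times: 1 h compound preincubation, 2 h substrate hydrolysis at 25 °C; technique: 405 nm absorbance of p-nitroaniline, reads at 0 and 120 min; measure: % activation between DMSO and enzyme-spiked controls; repeats: single replicate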
PolyA inhibitor: inhibitors of polyadenylation in S. cerevisiae; S. cerevisiae SKY197-pL101 polyadenylation reporter, beta-gal luminescence; efflux-impaired pdr1/pdr3 knockout yeast; score 100 = 6 SD above DMSO; activity score, % at 12 µM; 300,000 compounds, 0.02% hits; AID 1875;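 active = lowest replicate activity score at least 50, where 100 means six control SD above control mean; inconclusive = lowest score under 50 but half or more replicates reach 50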;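 also: yeast exposed to compound for 9 h at 30 °C; higher score means more reporter readthrough which indicates perturbed polyadenylation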
VIM-2 inhibitor: blocks Pseudomonas aeruginosa VIM-2 metallo-beta-lactamase; purified VIM-2, nitrocefin hydrolysis, epi-absorbance fluorescence; inhibition, % at 5.6 µM; 290,000 compounds, 0.89% hits; AID 1527;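 active = inhibition above the mean of all tested compounds plus 3 SD, cutoff set per screening run, cut at about 7.5% in these data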;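 also: red hydrolysis product quenches plate fluorescence so inhibitors raise well fluorescence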
proCasp7 act: counter-screen: procaspase-7 (human) activation; 330,000 compounds, 0.093% hits; recombinant procaspase-7, Ac-DEVD-pNA absorbance 405 nm; D23A/D198A/D206A triple mutant, cannot self-cleave; scale: DMSO 0, 5 µM enzyme 100; activation, % at 8.5 µM; AID 463210;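 active = percent activation above the screen-wide mean plus 3 SD, cut at about 25% in these data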
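Replicates: singlicate. Assay system: Procaspase-7 triple mutant (PC-7 D3A). Signal: 405 nm absorbance of p-nitroaniline. Times: 1 h preincubation, 2 h reaction. Buffer or medium: Zinc-free HEPES pH 7.4 with 300 mM NaCl, 0.01% Triton X-100. Also added: DEVD-pNA substrate. Benchmarks: DMSO wells as 0%, DMSO with 5 µM added PC-7 as 100%.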
Neddyl inh conf: confirmation of human cullin neddylation inhibitors. shares compounds with Neddylation inh. TR-FRET cullin neddylation biochemical assay. calls only at 25 µM. 1,800 compounds, 13% hits. AID 652217; in the data active = inhibition above about 40%;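 also: neddylation substrate is the cullin 1 ring ligase complex with SKP2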
Of the large screens only hits and unclear results are named; the others gave an inactive call (follow-up assays come after a bar, where shown); ! = repeats disagree. Hits are enriched below; roughly 1.7% of the tested compounds scored in any of these assays.

O=C(NC(=S)NNC(=O)c1ccco1)c1ccc(F)cc1	none
O=C(N/N=C/c1sc(N2CCOCC2)nc1-c1ccccc1)c1ccccc1O	Neddylation inh active | Neddyl inh conf inactive
CC(C)OC(=O)/C(=C/c1ccco1)c1ccccc1	none
COC(=O)c1ccc(C#Cc2ccccc2)o1	Neddylation inh active | Neddyl inh conf inactive
O=C(NCc1ccccc1Cl)c1cnn2cccnc12	Neddylation inh active | Neddyl inh conf inactive
O=C(COc1ccccc1F)N1N=C(c2cccs2)CC1c1ccco1 (stereo unspecified)	Neddylation inh active (no result: IMP-1 inh, procasp3 activ, PolyA inhibitor, VIM-2 inhibitor, proCasp7 act) | Neddyl inh conf inactive
COc1ccc(-c2ccc(-c3nnc(Cc4ccc(OC)c(OC)c4)o3)cc2)cc1	Neddylation inh active | Neddyl inh conf inactive
CCOc1ccccc1N(CC(=O)N1CCCCCC1)S(C)(=O)=O	none
O=c1c2ccccc2nc(-c2ccccc2)n1CCCn1ccnc1	none
COc1ccc(CNC(=O)c2noc3c2CCCC3)cc1	none
NC(=O)COC(=O)c1ccccc1Nc1ccc(SC(F)F)cc1	Neddylation inh active | Neddyl inh conf inactive
CCc1ccccc1Cn1c(=O)oc2cccnc21	Neddylation inh active | Neddyl inh conf inactive
COc1cc2[nH]c(=S)n(C3CCCC3)c(=O)c2cc1OC	none
O=c1c(Cl)c(N2CCN(c3ccc(F)cc3)CC2)cnn1-c1nc2ccccc2s1	none
CCOC(=O)N1CCC(Nc2cc(C)nc3c(-c4ccccc4OC)c(C)nn23)CC1	Neddylation inh active | Neddyl inh conf inactive
Cc1cccc(-n2c(-c3csc(C)c3)n[nH]c2=S)c1	VIM-2 inhibitor 7.7
Cc1cc(Nc2cc(C(=O)O)ccc2C)n2ncnc2n1	none
Cc1ccccc1OCC(=O)OCC(=O)Nc1ccc(S(N)(=O)=O)cc1	none
Cc1ccc(NCC(=O)c2ccc(C)cc2)cc1	IMP-1 inh 36
c1ccc(Cn2c(SCc3cn4cccnc4n3)nnc2-c2ccco2)cc1	Neddylation inh active | Neddyl inh conf inactive
Cc1ccc(NC(c2ccccc2)c2nc3ccccc3[nH]c2=O)cc1 (stereo unspecified)	none
CCCn1c(C)nc2c(c1=O)c1nc3ccccc3nc1n2CCC1=CCCCC1	VIM-2 inhibitor 8.3 (not shown: Neddylation inh)
COC(=O)c1sc2nc3c(cc2c1N)COC(C)(C)C3	Neddylation inh active | Neddyl inh conf active
O=C(CCSc1nnc2scc(-c3ccccc3)n12)NCc1ccc2c(c1)OCO2	none
O=c1ccc2cc3c(-c4ccccc4)coc3cc2o1	Neddylation inh active (no result: procasp3 activ, proCasp7 act) | Neddyl inh conf inactive
Cc1ccc(N(C(=O)c2snc(C(N)=O)c2N)C(C(=O)NCC2CCCO2)c2ccc3ncccc3c2)cc1 (stereo unspecified)	Neddylation inh active (no result: procasp3 activ, proCasp7 act) | Neddyl inh conf inactive
Cc1nc(C(=O)N2CCCC(N3CCN(c4ccc(F)cc4)CC3)C2)cs1 (stereo unspecified)	none (no result: IMP-1 inh, procasp3 activ, PolyA inhibitor, VIM-2 inhibitor, proCasp7 act)
Nc1c(C(=O)Nc2ccc3c(c2)OCCO3)nnn1Cc1ccc(F)cc1	Neddylation inh active, PolyA inhibitor inconclusive (no result: IMP-1 inh, VIM-2 inhibitor) | Neddyl inh conf inactive
OC(COc1cccc2ccccc12)CN1CCN(c2ccccc2)CC1 (stereo unspecified)	none
FC(F)C(F)(F)Oc1cccc(Nc2nccn3c(-c4cccc5ccccc45)cnc23)c1	Neddylation inh active (no result: IMP-1 inh, procasp3 activ, PolyA inhibitor, VIM-2 inhibitor, proCasp7 act) | Neddyl inh conf inactive
CCN1CCN(c2ccc(NC(=O)c3cccc(F)c3)cc2Cl)CC1	none
CCSc1nnc2c3cc(CC)ccc3n(C)c2n1	VIM-2 inhibitor 8.2 (no result: procasp3 activ, proCasp7 act)
COC(=O)N/N=C/c1cc(N=Nc2ccccc2)ccc1O	none
O=S1(=O)Nc2c(ccc3cccnc23)-c2ccccc21	Neddylation inh active
COc1cc2cc(-c3ccc(OC)c(OC)c3C)nc(N)c2cc1OC	Neddylation inh active (no result: IMP-1 inh, VIM-2 inhibitor) | Neddyl inh conf inactive
COc1ccc(N2CCN(C(=O)CSc3nc4ccccc4c(=O)[nH]3)CC2)cc1	none
CCCCC(=O)OCC(=O)N1N=C(c2c[nH]c3ccccc23)C(O)C1c1ccc(OC)cc1 (stereo unspecified)	Neddylation inh active | Neddyl inh conf inactive

Screening data: PubChem, several laboratories
